# Test results as given in ChEMBL document CHEMBL1250429, “Studies on the anti-hepatitis C virus activity of newly synthesized tropolone derivatives: identification of NS3 helicase inhibitors that specifically inhibit subgenomic HCV replication” (Bioorg Med Chem, 2010).
# Tests used:
# [1] = Inhibition of HCV NS3 helicase; set-up: species or system Hepacivirus hominis
# How it was run: (§1)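 Fluorescence unwinding assay with purified NS3 helicase domains. Genotype 1a was expressed in baculovirus-infected insect cells; genotypes 1b and 3a were cloned from patient blood by RT-PCR, purity 95% by SDS–PAGE. Reactions used 10 nM dsDNA substrate, 20 nM enzyme and 125 nM capture strand. Inhibitor (1–300 μM) was preincubated with enzyme and substrate 15 min at room temperature without ATP. Reactions were started with 1.5 mM ATP and run 60 min at 30 °C, read every 2 min. Activity = initial velocity; inhibition relative to no-inhibitor control. Mean of at least three experiments ± SD.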
# Hepatitis C virus [2] = experiment: Antiviral activity against HCV Con 1 by subgenomic replicon assay; assay type: functional, organism-based, Hepacivirus hominis; settings: Con1
# How it was run: (§2)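 Huh-7 cells carrying a stably replicating subgenomic HCV replicon were grown with compound at 1 μM to 1 mM, final solvent 1%; solvent-only cells served as control. Remaining replication read as luminescence. EC50 = concentration reducing luminescence by 50%; SI = CC50/EC50. Mean of at least three independent experiments ± SD.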
# [3] = Selectivity index, ratio of CC50 for human HuH7 cells to EC50 for; set-up: species or system Huh-7; how it was run: as §2
# [4] = Cytotoxicity against human HuH7 cells; assay type: cell-based, Huh-7
# How it was run: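 Replicon-bearing Huh-7 cells were grown with compound at 1 μM to 1 mM at a constant final 1% solvent. CC50 = concentration inhibiting cell growth by 50%. Mean of at least three independent experiments ± SD.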
# Hepatitis C virus [5] = experiment: Inhibition of HCV genotype 1B NS3 helicase; set-up: species or system Hepatitis C virus subtype 1b; how it was run: as §1
# [6] = Inhibition of HCV genotype 3a NS3 helicase; set-up: species or system Hepatitis C virus subtype 3a; how it was run: as §1
# [7] = Inhibition of HCV genotype 1a NS3 helicase; set-up: species or system Hepatitis C virus subtype 1a; how it was run: as §1
Compound,IC50 [1],EC50 (Hepatitis C virus [2]),Ratio CC50/EC50 [3],CC50 [4],IC50 (Hepatitis C virus [5]),IC50 [6],IC50 [7]
O=c1c(Br)cccc(Br)c1O,> 150 µM,89.8 µM,1,92.7 µM,,,
[N-]=[N+]=N[C@]1(CO)O[C@@H](n2ccc(N)nc2=O)[C@H](O)[C@@H]1O [4'-AZIDOCYTIDINE],,10.5 µM,,> 100 µM,,,
CN1CCN(Cc2cc(CN3CCN(C)CC3)c(O)c(=O)c(CN3CCN(C)CC3)c2)CC1,3.4 µM,46.9 µM,>21.3,> 1000 µM,3.5 µM,4.5 µM,3.4 µM
O=c1c(CN2CCC(O)CC2)cc(CN2CCC(O)CC2)cc(CN2CCC(O)CC2)c1O,22.7 µM,> 250 µM,,> 250 µM,,,
O=c1c(CN2CCC(N3CCCC3)CC2)cc(CN2CCC(N3CCCC3)CC2)cc(CN2CCC(N3CCCC3)CC2)c1O,7 µM,> 200 µM,,> 200 µM,,,
O=c1c(CN2CCCC2)cc(CN2CCCC2)cc(CN2CCCC2)c1O,184 µM,> 500 µM,,> 500 µM,,,
CC1CCCN(Cc2cc(CN3CCCC(C)C3)c(O)c(=O)c(CN3CCCC(C)C3)c2)C1 (centres undefined),17.8 µM,35.6 µM,9.8,348 µM,,,
O=c1c(CN2CCCCC2)cc(CN2CCCCC2)cc(CN2CCCCC2)c1O,26.5 µM,137 µM,>3.6,> 500 µM,,,
O=c1ccccc(Br)c1O,> 150 µM,121 µM,0.7,85.2 µM,,,
CC1CCN(Cc2cc(CN3CCC(C)CC3)c(O)c(=O)c(CN3CCC(C)CC3)c2)CC1,10.5 µM,32 µM,17.4,556 µM,,,
O=c1c(Br)cc(CN2CCOCC2)cc(Br)c1O,17.6 µM,176 µM,1.3,227 µM,,,
NC(=O)c1ncn([C@@H]2O[C@H](CO)[C@@H](O)[C@H]2O)n1 [RIBAVIRIN],,120 µM,1.5,178 µM,,,
O=c1c(Cl)cccc(Cl)c1O,> 150 µM,334 µM,0.8,254 µM,,,
